According to ChEMBL document CHEMBL4251626, “4β-amidotriazole linked podophyllotoxin congeners: DNA topoisomerase-IIα inhibition and potential anticancer agents for prostate cancer” (Eur J Med Chem, 2018):
Active and inactive are the calls of the source. The rule behind the calls is not given here.

These molecules were tested on HT-29 (assay: Antiproliferative activity against human HT-29 cells after 48 hrs by MTT assay). Details: HT-29, 48 h.
Format: functional, cell-based
Procedure, shortened: (§1)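 Cells in DMEM/10% FBS pre-incubated 24 h at 37 °C, then compound-treated 48 h (10 mM DMSO stock diluted in medium). MTT (10 µL of 5 mg/mL) added for 4 h; formazan dissolved in DMSO, absorbance read at 570 nm. IC50 = 50% inhibitory concentration, mean of three individual experiments.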
Molecule COc1cc([C@@H]2c3cc4c(cc3C(NC(=O)c3cn(-c5ccc(Cl)cc5)nn3)[C@H]3COC(=O)[C@H]23)OCO4)cc(OC)c1OC (single isomer, unassigned) has an IC50 of 4110 nM.

The molecules below were run on DU-145 (assay: Cell cycle arrest in human DU145 cells assessed as accumulation at G2/M phase at 0.5 uM after 24 hrs by propidium iodide staining based flow cytometry relative to control). Details: not given.
Format: functional
Procedure, shortened: (§2)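 DU-145 cells (2x10^5/well) serum-starved 24 h to synchronize, then treated in complete medium for 24 h. Harvested and fixed in 70% ethanol at -20 °C for 30 min. RNase A (0.1 mg/mL, 37 °C, 30 min), then propidium iodide (50 µg/mL, 30 min on ice, dark). DNA content measured by flow cytometry.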
For COc1cc([C@@H]2c3cc4c(cc3C(NC(=O)c3cn(-c5ccc(Cl)cc5)nn3)[C@H]3COC(=O)[C@H]23)OCO4)cc(OC)c1OC (single isomer, unassigned), the Activity was 31.94%.

Each molecule was assayed on A549 (assay: Antiproliferative activity against human A549 cells after 48 hrs by MTT assay). Details: A549, 48 h.
Format: functional, cell-based
Procedure, shortened: as §1
COc1cc([C@@H]2c3cc4c(cc3C(NC(=O)c3cn(-c5ccc(Cl)cc5)nn3)[C@H]3COC(=O)[C@H]23)OCO4)cc(OC)c1OC (single isomer, unassigned) showed an IC50 of 1200 nM.

The molecules below were run on DU-145 (assay: Induction of mitochondrial membrane potential loss in human DU145 cells […] at 0.5 to 1 uM after 24 hrs by JC1 staining based flow cytometry). Details: not given.
Format: functional, cell-based
Procedure, shortened: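 Cells (2x10^5/well) treated 24 h, trypsinized and pelleted (400 g, 5 min). Incubated with freshly made JC-1 working solution for 15 min at 37 °C, washed twice in assay buffer. Analysed by flow cytometry as percentage of J-aggregate versus J-monomer cells.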
COc1cc([C@@H]2c3cc4c(cc3C(NC(=O)c3cn(-c5ccc(Cl)cc5)nn3)[C@H]3COC(=O)[C@H]23)OCO4)cc(OC)c1OC (single isomer, unassigned) was tested, and the Activity was “inactive”.

Each molecule was assayed on DU-145 (assay: Induction of apoptosis in human DU145 cells assessed as nuclear condensation at 0.5 to 1 uM after 24 hrs by Hoechst staining based fluorescence microscopic method). Details: not given.
Format: functional, cell-based
Procedure, shortened: (§3)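 DU-145 cells (1x10^5/well) incubated overnight, then treated 24 h. After three PBS washes, stained with Hoechst (1 µg/ml) for 20 min at 37 °C and washed. Imaged by fluorescence microscopy; random fields counted for chromatin condensation and nuclear fragmentation.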
In the case of COc1cc([C@@H]2c3cc4c(cc3C(NC(=O)c3cn(-c5ccc(Cl)cc5)nn3)[C@H]3COC(=O)[C@H]23)OCO4)cc(OC)c1OC (single isomer, unassigned), the Activity is reported as “Active”.

Each molecule was assayed on DU-145 (assay: Induction of apoptosis in human DU145 cells assessed as cell shrinkage at 0.5 to 1 uM after 24 hrs by phase contrast microscopic method). Details: not given.
Format: functional, cell-based
Procedure, shortened: (§4)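 DU-145 cells (2x10^5/well) plated overnight; medium replaced with fresh medium containing compound at indicated concentrations for 24 h. Cell morphology examined and photographed by phase-contrast microscopy.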
For COc1cc([C@@H]2c3cc4c(cc3C(NC(=O)c3cn(-c5ccc(Cl)cc5)nn3)[C@H]3COC(=O)[C@H]23)OCO4)cc(OC)c1OC (single isomer, unassigned), the Activity was “Active”.

What follows are molecules tested on DU-145 (assay: Induction of apoptosis in human DU145 cells assessed as late apoptotic cells at 1 uM after 24 hrs by Annexin V-FITC/propidium iodide staining based flow cytometry (reference value: 1.49%)). Details: not given.
Format: functional
Work on COc1cc([C@@H]2c3cc4c(cc3C(NC(=O)c3cn(-c5ccc(Cl)cc5)nn3)[C@H]3COC(=O)[C@H]23)OCO4)cc(OC)c1OC (single isomer, unassigned) yielded an Activity of 1.8%.

The molecules below were run on DU-145 (assay: Antiproliferative activity against human DU145 cells after 48 hrs by MTT assay). Details: DU-145, 48 h.
Format: functional, cell-based
Procedure, shortened: as §1
Molecule COc1cc([C@@H]2c3cc4c(cc3C(NC(=O)c3cn(-c5ccc(Cl)cc5)nn3)[C@H]3COC(=O)[C@H]23)OCO4)cc(OC)c1OC (single isomer, unassigned) has an IC50 of 700 nM.

Each molecule was assayed on DU-145 (assay: Cell cycle arrest in human DU145 cells assessed as accumulation at G2/M phase at 1 uM after 24 hrs by propidium iodide staining based flow cytometry relative to control). Details: not given.
Format: functional
Procedure, shortened: as §2
COc1cc([C@@H]2c3cc4c(cc3C(NC(=O)c3cn(-c5ccc(Cl)cc5)nn3)[C@H]3COC(=O)[C@H]23)OCO4)cc(OC)c1OC (single isomer, unassigned) gave an Activity of 35.61%.

The molecules below were run on MCF7 (assay: Antiproliferative activity against human MCF7 cells after 48 hrs by MTT assay). Details: MCF7, 48 h.
Format: functional, cell-based
Procedure, shortened: as §1
Work on COc1cc([C@@H]2c3cc4c(cc3C(NC(=O)c3cn(-c5ccc(Cl)cc5)nn3)[C@H]3COC(=O)[C@H]23)OCO4)cc(OC)c1OC (single isomer, unassigned) yielded an IC50 of 970 nM.

What follows are molecules tested on DU-145 (assay: Induction of apoptosis in human DU145 cells assessed as late apoptotic cells at 0.5 uM after 24 hrs by Annexin V-FITC/propidium iodide staining based flow cytometry (reference value: 1.49%)). Details: not given.
Format: functional
COc1cc([C@@H]2c3cc4c(cc3C(NC(=O)c3cn(-c5ccc(Cl)cc5)nn3)[C@H]3COC(=O)[C@H]23)OCO4)cc(OC)c1OC (single isomer, unassigned) showed an Activity of 1.93%.

These molecules were tested on DU-145 (assay: Induction of apoptosis in human DU145 cells assessed as early apoptotic cells at 0.5 uM after 24 hrs by Annexin V-FITC/propidium iodide staining based flow cytometry (reference value: 0.56%)). Details: not given.
Format: functional
Work on COc1cc([C@@H]2c3cc4c(cc3C(NC(=O)c3cn(-c5ccc(Cl)cc5)nn3)[C@H]3COC(=O)[C@H]23)OCO4)cc(OC)c1OC (single isomer, unassigned) yielded an Activity of 3.94%.

These molecules were tested on DU-145 (assay: Induction of apoptosis in human DU145 cells assessed as early apoptotic cells at 1 uM after 24 hrs by Annexin V-FITC/propidium iodide staining based flow cytometry (reference value: 0.56%)). Details: not given.
Format: functional
COc1cc([C@@H]2c3cc4c(cc3C(NC(=O)c3cn(-c5ccc(Cl)cc5)nn3)[C@H]3COC(=O)[C@H]23)OCO4)cc(OC)c1OC (single isomer, unassigned) was tested, and the Activity was 4.35%.

These molecules were tested on DU-145 (assay: Antimigratory activity against human DU145 cells at 0.5 to 1 uM after 24 to 48 hrs by phase contrast microscopic based scratch assay). Details: not given.
Format: functional, cell-based
Procedure, shortened: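 DU-145 cells seeded at 2x10^5/well and grown to confluence; wound made with a sterile 200 µL tip, debris washed off with PBS. Fresh medium with compound at the indicated concentrations added. Migration followed by phase-contrast microscopy with images at 0, 24 and 48 h.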
COc1cc([C@@H]2c3cc4c(cc3C(NC(=O)c3cn(-c5ccc(Cl)cc5)nn3)[C@H]3COC(=O)[C@H]23)OCO4)cc(OC)c1OC (single isomer, unassigned) was tested, and the Activity was “inactive”.

Each molecule was assayed on DU-145 (assay: Induction of apoptosis in human DU145 cells assessed as cell detachment from substratum at 0.5 to 1 uM after 24 hrs by phase contrast microscopic method). Details: not given.
Format: functional, cell-based
Procedure, shortened: as §4
In the case of COc1cc([C@@H]2c3cc4c(cc3C(NC(=O)c3cn(-c5ccc(Cl)cc5)nn3)[C@H]3COC(=O)[C@H]23)OCO4)cc(OC)c1OC (single isomer, unassigned), the Activity is reported as “Active”.

The molecules below were run on DU-145 (assay: Induction of apoptosis in human DU145 cells assessed as nuclear fragmentation at 0.5 to 1 uM after 24 hrs by Hoechst staining based fluorescence microscopic method). Details: not given.
Format: functional, cell-based
Procedure, shortened: as §3
COc1cc([C@@H]2c3cc4c(cc3C(NC(=O)c3cn(-c5ccc(Cl)cc5)nn3)[C@H]3COC(=O)[C@H]23)OCO4)cc(OC)c1OC (single isomer, unassigned) was tested, and the Activity was “Active”.

The molecules below were run on DU-145 (assay: Induction of ROS production in human DU145 cells at 0.5 to 1 uM after 24 hrs by DCFDA staining based fluorescence microscopic method). Details: not given.
Format: functional, cell-based
Procedure, shortened: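 DU-145 cells (2x10^5/well) plated overnight, then treated 24 h at indicated concentrations. Medium replaced with DCFDA (10 µM) for 30 min at room temperature in the dark. After PBS washes, fluorescence was imaged by microscopy and reported as mean fluorescence intensity.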
COc1cc([C@@H]2c3cc4c(cc3C(NC(=O)c3cn(-c5ccc(Cl)cc5)nn3)[C@H]3COC(=O)[C@H]23)OCO4)cc(OC)c1OC (single isomer, unassigned) was tested, and the Activity was “Active”.

The molecules below were run on DU-145 (assay: Induction of apoptosis in human DU145 cells assessed as necrotic cells at 0.5 uM after 24 hrs by Annexin V-FITC/propidium iodide staining based flow cytometry (reference value: 1.65%)). Details: not given.
Format: functional
COc1cc([C@@H]2c3cc4c(cc3C(NC(=O)c3cn(-c5ccc(Cl)cc5)nn3)[C@H]3COC(=O)[C@H]23)OCO4)cc(OC)c1OC (single isomer, unassigned) showed an Activity of 0.41%.

What follows are molecules tested against DNA topoisomerase 2-alpha (Homo sapiens) (UniProt P11388) (assay: Poison activity at recombinant human topoisomerase-2 alpha assessed as linear DNA formation using pHOT1 kDNA as substrate at 100 uM after 10 mins by agarose gel electrophoresis method). Details: not given.
Chain of DNA topoisomerase 2-alpha (Homo sapiens) (P11388 whole entry): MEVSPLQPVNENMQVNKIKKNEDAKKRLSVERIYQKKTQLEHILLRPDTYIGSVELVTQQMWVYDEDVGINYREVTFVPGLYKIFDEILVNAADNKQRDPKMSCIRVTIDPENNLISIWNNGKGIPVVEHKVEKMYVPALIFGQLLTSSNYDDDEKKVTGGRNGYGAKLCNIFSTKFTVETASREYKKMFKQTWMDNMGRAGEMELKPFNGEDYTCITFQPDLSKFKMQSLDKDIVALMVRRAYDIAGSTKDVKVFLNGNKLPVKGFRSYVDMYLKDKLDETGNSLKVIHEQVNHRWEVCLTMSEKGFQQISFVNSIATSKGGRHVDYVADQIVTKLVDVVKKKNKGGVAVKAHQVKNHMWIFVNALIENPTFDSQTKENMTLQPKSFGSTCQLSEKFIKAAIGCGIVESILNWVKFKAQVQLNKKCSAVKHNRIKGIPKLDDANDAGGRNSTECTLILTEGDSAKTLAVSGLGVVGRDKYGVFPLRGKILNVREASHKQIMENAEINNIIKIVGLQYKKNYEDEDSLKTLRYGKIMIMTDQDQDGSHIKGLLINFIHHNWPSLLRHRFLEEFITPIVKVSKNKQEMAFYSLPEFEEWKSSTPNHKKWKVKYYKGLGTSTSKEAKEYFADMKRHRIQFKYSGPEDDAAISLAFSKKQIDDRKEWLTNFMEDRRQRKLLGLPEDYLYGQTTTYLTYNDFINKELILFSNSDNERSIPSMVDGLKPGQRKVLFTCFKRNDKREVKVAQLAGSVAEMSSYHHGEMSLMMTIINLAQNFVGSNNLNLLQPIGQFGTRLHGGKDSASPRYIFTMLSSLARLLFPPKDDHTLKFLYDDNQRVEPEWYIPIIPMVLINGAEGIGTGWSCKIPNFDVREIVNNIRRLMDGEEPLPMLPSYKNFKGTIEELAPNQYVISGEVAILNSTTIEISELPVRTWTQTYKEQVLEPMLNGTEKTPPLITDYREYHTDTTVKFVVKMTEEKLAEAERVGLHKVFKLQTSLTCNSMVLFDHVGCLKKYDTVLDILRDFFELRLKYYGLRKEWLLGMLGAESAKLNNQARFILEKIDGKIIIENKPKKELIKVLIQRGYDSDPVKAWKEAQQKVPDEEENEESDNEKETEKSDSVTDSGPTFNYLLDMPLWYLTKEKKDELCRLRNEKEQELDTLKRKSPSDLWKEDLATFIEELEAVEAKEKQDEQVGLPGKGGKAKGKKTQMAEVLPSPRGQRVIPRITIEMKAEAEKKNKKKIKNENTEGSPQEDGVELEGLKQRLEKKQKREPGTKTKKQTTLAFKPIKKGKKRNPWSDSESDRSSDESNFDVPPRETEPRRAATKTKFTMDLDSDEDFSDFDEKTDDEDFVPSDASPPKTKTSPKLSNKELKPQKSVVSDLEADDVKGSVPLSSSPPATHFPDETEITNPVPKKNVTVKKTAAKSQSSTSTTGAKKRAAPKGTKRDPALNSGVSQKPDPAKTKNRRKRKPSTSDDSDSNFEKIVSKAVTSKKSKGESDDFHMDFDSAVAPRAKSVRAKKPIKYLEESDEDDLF
Procedure, shortened: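 Five units human recombinant topo II, 10 min at 37 °C. Stopped with loading-dye stop buffer; products resolved on 1% agarose gel in TAE (catenated, decatenated, linear DNA).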
COc1cc([C@@H]2c3cc4c(cc3C(NC(=O)c3cn(-c5ccc(Cl)cc5)nn3)[C@H]3COC(=O)[C@H]23)OCO4)cc(OC)c1OC (single isomer, unassigned) was tested, and the Activity was “Active”.

What follows are molecules tested on DU-145 (assay: Induction of apoptosis in human DU145 cells assessed as live cells at 1 uM after 24 hrs by Annexin V-FITC/propidium iodide staining based flow cytometry (reference value: 96.3%)). Details: not given.
Format: functional
COc1cc([C@@H]2c3cc4c(cc3C(NC(=O)c3cn(-c5ccc(Cl)cc5)nn3)[C@H]3COC(=O)[C@H]23)OCO4)cc(OC)c1OC (single isomer, unassigned) gave an Activity of 93.69%.

The molecules below were run on HepG2 (assay: Antiproliferative activity against human HepG2 cells after 48 hrs by MTT assay). Details: HepG2, 48 h.
Format: functional, cell-based
Procedure, shortened: as §1
COc1cc([C@@H]2c3cc4c(cc3C(NC(=O)c3cn(-c5ccc(Cl)cc5)nn3)[C@H]3COC(=O)[C@H]23)OCO4)cc(OC)c1OC (single isomer, unassigned) gave an IC50 of 780 nM.

What follows are molecules tested on DU-145 (assay: Induction of apoptosis in human DU145 cells assessed as live cells at 0.5 uM after 24 hrs by Annexin V-FITC/propidium iodide staining based flow cytometry (reference value: 96.3%)). Details: not given.
Format: functional
Molecule COc1cc([C@@H]2c3cc4c(cc3C(NC(=O)c3cn(-c5ccc(Cl)cc5)nn3)[C@H]3COC(=O)[C@H]23)OCO4)cc(OC)c1OC (single isomer, unassigned) has an Activity of 93.72%.

These molecules were tested on NIH3T3 (assay: Antiproliferative activity against mouse NIH/3T3 cells after 48 hrs by MTT assay). Details: NIH3T3, 48 h.
Format: cell-based
Procedure, shortened: as §1
COc1cc([C@@H]2c3cc4c(cc3C(NC(=O)c3cn(-c5ccc(Cl)cc5)nn3)[C@H]3COC(=O)[C@H]23)OCO4)cc(OC)c1OC (single isomer, unassigned) was tested, and the IC50 was 89000 nM.

Each molecule was assayed on DU-145 (assay: Induction of apoptosis in human DU145 cells assessed as necrotic cells at 1 uM after 24 hrs by Annexin V-FITC/propidium iodide staining based flow cytometry (reference value: 1.65%)). Details: not given.
Format: functional
Work on COc1cc([C@@H]2c3cc4c(cc3C(NC(=O)c3cn(-c5ccc(Cl)cc5)nn3)[C@H]3COC(=O)[C@H]23)OCO4)cc(OC)c1OC (single isomer, unassigned) yielded an Activity of 0.16%.

These molecules were tested on HeLa (assay: Antiproliferative activity against human HeLa cells after 48 hrs by MTT assay). Details: not given.
Format: functional, cell-based
Procedure, shortened: as §1
Work on COc1cc([C@@H]2c3cc4c(cc3C(NC(=O)c3cn(-c5ccc(Cl)cc5)nn3)[C@H]3COC(=O)[C@H]23)OCO4)cc(OC)c1OC (single isomer, unassigned) yielded an IC50 of 780 nM.
